From ChEMBL document CHEMBL5724801, “EUbOPEN Chemogenomics Library - Multiplex” (2024)
Where “and” joins values, the source holds several entries; their conditions need not be identical. Equal entries are not always repeated.

Assays:
Fibroblast = test: Multiplex assay against human fibroblast; assay type: toxicity, cell-based
Outline: (§1)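 Live cells were stained at seeding with Hoechst33342, BioTracker Green Microtubule Cytoskeleton Dye, MitoTracker Red and Annexin V Alexa Fluor 680. Following compound addition, they were imaged on a CQ1 microscope at 37°C and 5% CO2 and gated by CellPathfinder machine learning into Hoechst high-intensity objects or normal cells, with normal cells split into healthy, pyknosed or fragmented nuclei and pyknosed cells into mitotic or apoptotic. Tubulin, mitochondrial-mass and membrane-permeability phenotypes are per cents of healthy-nucleus cells.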

HEK-293T = test: Multiplex assay against HEK293T; assay type: toxicity, cell-based; conditions: human; outline: as §1
[1] = 12 h, 1 µM, compound concentration 1 uM
[2] = 12 h, 10 µM, compound concentration 10 uM
[3] = 24 h, 1 µM, compound concentration 1 uM
[4] = 24 h, 10 µM, compound concentration 10 uM
[5] = 48 h, 1 µM, compound concentration 1 uM
[6] = 48 h, 10 µM, compound concentration 10 uM

Cl.Clc1ccc2nsnc2c1NC1=NCCN1 [TIZANIDINE HYDROCHLORIDE]
Population Apoptotic (%) (Fibroblast; [1]): 38% and 33% | Population Fragmented Nuclei (%) (Fibroblast; [1]): 10% and 24% | Population Healthy Nuclei (%) (Fibroblast; [1]): 72% and 49% | Population Hoechst High Intensity Objects (%) (Fibroblast; [1]): 3% and 4% | Population Membrane Permeable-Phenotype (%) (Fibroblast; [1]): 0% and 5% | Population Mitochondria Different-Phenotype (%) (Fibroblast; [1]): 4% and 5% | Population Mitotic Cells (%) (Fibroblast; [1]): 61% and 66% | Population Normal (%) (Fibroblast; [1]): 96% and 95% | Population Pyknosed Nuclei (%) (Fibroblast; [1]): 17% and 25% | Population Tubulin-Different-Phenotype (%) (Fibroblast; [1]): 21% and 50% | Total Cell Count (Fibroblast; [1]): 155 and 182 | Population Apoptotic (%) (Fibroblast; [2]): 36% and 21% | Population Fragmented Nuclei (%) (Fibroblast; [2]): 18% and 24% | Population Healthy Nuclei (%) (Fibroblast; [2]): 60% and 45% | Population Hoechst High Intensity Objects (%) (Fibroblast; [2]): 4% | Population Membrane Permeable-Phenotype (%) (Fibroblast; [2]): 0% and 7% | Population Mitochondria Different-Phenotype (%) (Fibroblast; [2]): 8% and 7% | Population Mitotic Cells (%) (Fibroblast; [2]): 64% and 78% | Population Normal (%) (Fibroblast; [2]): 95% | Population Pyknosed Nuclei (%) (Fibroblast; [2]): 20% and 29% | Population Tubulin-Different-Phenotype (%) (Fibroblast; [2]): 29% and 33% | Total Cell Count (Fibroblast; [2]): 129 and 143 | Population Apoptotic (%) (Fibroblast; [3]): 52% and 42% | Population Healthy Nuclei (%) (Fibroblast; [3]): 76% and 49% | Population Hoechst High Intensity Objects (%) (Fibroblast; [3]): 2% and 4% | Population Membrane Permeable-Phenotype (%) (Fibroblast; [3]): 0% and 9% | Population Mitochondria Different-Phenotype (%) (Fibroblast; [3]): 0% and 4% | Population Mitotic Cells (%) (Fibroblast; [3]): 47% and 57% | Population Normal (%) (Fibroblast; [3]): 97% and 95% | Population Pyknosed Nuclei (%) (Fibroblast; [3]): 16% and 24% | Total Cell Count (Fibroblast; [3]): 146 and 182 | Population Apoptotic (%) (Fibroblast; [4]): 45% and 47% | Population Fragmented Nuclei (%) (Fibroblast; [4]): 19% | Population Healthy Nuclei (%) (Fibroblast; [4]): 60% and 48% | Population Hoechst High Intensity Objects (%) (Fibroblast; [4]): 1% and 2% | Population Membrane Permeable-Phenotype (%) (Fibroblast; [4]): 0% and 9% | Population Mitochondria Different-Phenotype (%) (Fibroblast; [4]): 5% and 6% | Population Mitotic Cells (%) (Fibroblast; [4]): 54% and 52% | Population Normal (%) (Fibroblast; [4]): 98% and 97% | Population Pyknosed Nuclei (%) (Fibroblast; [4]): 20% and 32% | Population Tubulin-Different-Phenotype (%) (Fibroblast; [4]): 20% and 34% | Total Cell Count (Fibroblast; [4]): 122 and 135 | Population Apoptotic (%) (Fibroblast; [5]): 47% and 55% | Population Fragmented Nuclei (%) (Fibroblast; [5]): 17% and 29% | Population Healthy Nuclei (%) (Fibroblast; [5]): 71% and 47% | Population Hoechst High Intensity Objects (%) (Fibroblast; [5]): 2% and 6% | Population Membrane Permeable-Phenotype (%) (Fibroblast; [5]): 2% and 6% | Population Mitochondria Different-Phenotype (%) (Fibroblast; [5]): 1% and 8% | Population Mitotic Cells (%) (Fibroblast; [5]): 52% and 44% | Population Normal (%) (Fibroblast; [5]): 97% and 93% | Population Pyknosed Nuclei (%) (Fibroblast; [5]): 10% and 23% | Population Tubulin-Different-Phenotype (%) (Fibroblast; [5]): 19% and 56% | Total Cell Count (Fibroblast; [5]): 167 and 166 | Population Apoptotic (%) (Fibroblast; [6]): 69% and 63% | Population Fragmented Nuclei (%) (Fibroblast; [6]): 26% and 35% | Population Healthy Nuclei (%) (Fibroblast; [6]): 56% and 42% | Population Hoechst High Intensity Objects (%) (Fibroblast; [6]): 2% | Population Membrane Permeable-Phenotype (%) (Fibroblast; [6]): 0% and 6% | Population Mitochondria Different-Phenotype (%) (Fibroblast; [6]): 5% and 11% | Population Mitotic Cells (%) (Fibroblast; [6]): 30% and 36% | Population Normal (%) (Fibroblast; [6]): 97% | Population Pyknosed Nuclei (%) (Fibroblast; [6]): 17% and 21% | Population Tubulin-Different-Phenotype (%) (Fibroblast; [6]): 26% and 44% | Total Cell Count (Fibroblast; [6]): 133 and 141 | Population Apoptotic (%) (HEK-293T; [1]): 39% and 44% | Population Fragmented Nuclei (%) (HEK-293T; [1]): 9% and 2% | Population Healthy Nuclei (%) (HEK-293T; [1]): 80% and 83% | Population Hoechst High Intensity Objects (%) (HEK-293T; [1]): 8% and 9% | Population Membrane Permeable-Phenotype (%) (HEK-293T; [1]): 0% | Population Mitochondria Different-Phenotype (%) (HEK-293T; [1]): 36% and 62% | Population Mitotic Cells (%) (HEK-293T; [1]): 60% and 55% | Population Normal (%) (HEK-293T; [1]): 91% and 90% | Population Pyknosed Nuclei (%) (HEK-293T; [1]): 9% and 13% | Population Tubulin-Different-Phenotype (%) (HEK-293T; [1]): 26% and 20% | Total Cell Count (HEK-293T; [1]): 474 and 373 | Population Apoptotic (%) (HEK-293T; [2]): 30% and 46% | Population Fragmented Nuclei (%) (HEK-293T; [2]): 9% and 7% | Population Healthy Nuclei (%) (HEK-293T; [2]): 80% and 79% | Population Hoechst High Intensity Objects (%) (HEK-293T; [2]): 6% and 4% | Population Membrane Permeable-Phenotype (%) (HEK-293T; [2]): 0% | Population Mitochondria Different-Phenotype (%) (HEK-293T; [2]): 45% and 67% | Population Mitotic Cells (%) (HEK-293T; [2]): 70% and 53% | Population Normal (%) (HEK-293T; [2]): 93% and 95% | Population Pyknosed Nuclei (%) (HEK-293T; [2]): 9% and 13% | Population Tubulin-Different-Phenotype (%) (HEK-293T; [2]): 32% and 27% | Total Cell Count (HEK-293T; [2]): 450 and 343 | Population Apoptotic (%) (HEK-293T; [3]): 32% and 45% | Population Fragmented Nuclei (%) (HEK-293T; [3]): 11% and 10% | Population Healthy Nuclei (%) (HEK-293T; [3]): 79% and 80% | Population Hoechst High Intensity Objects (%) (HEK-293T; [3]): 4% and 5% | Population Membrane Permeable-Phenotype (%) (HEK-293T; [3]): 0% | Population Mitochondria Different-Phenotype (%) (HEK-293T; [3]): 20% and 38% | Population Mitotic Cells (%) (HEK-293T; [3]): 67% and 54% | Population Normal (%) (HEK-293T; [3]): 95% and 94% | Population Pyknosed Nuclei (%) (HEK-293T; [3]): 8% | Population Tubulin-Different-Phenotype (%) (HEK-293T; [3]): 17% and 15%
